# Data reported in the M2OR odorant receptor database.
# Positions count from the first letter of the chain named.
# What was measured:
# Conditions in all cases: stereoisomer not certain
# [1] = biological target: T1, OR2B11 (Homo sapiens) (UniProt Q5JQS5)
# T1 sequence (whole entry): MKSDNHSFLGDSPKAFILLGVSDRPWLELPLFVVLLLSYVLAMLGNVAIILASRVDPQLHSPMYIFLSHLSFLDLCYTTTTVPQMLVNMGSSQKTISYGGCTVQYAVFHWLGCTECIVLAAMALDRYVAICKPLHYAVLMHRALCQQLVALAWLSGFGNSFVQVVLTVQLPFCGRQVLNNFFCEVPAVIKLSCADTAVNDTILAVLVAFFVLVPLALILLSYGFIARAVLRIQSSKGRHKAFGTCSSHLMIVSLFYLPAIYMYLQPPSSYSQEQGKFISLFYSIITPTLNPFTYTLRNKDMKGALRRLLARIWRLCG
# Summary of the method: (§1)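 Each receptor–molecule pair is labelled responsive or non-responsive (inactive) according to whether the original authors judged the measured signal statistically different from baseline. The data were taken from the main text and supplementary material of published papers and checked for typos and inconsistencies. Assay methods differed by source, with transient luciferase assays in mammalian cell lines being common.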
# [2] = test system: T2, OR2BB
# T2 sequence (whole entry): T1 sequence (whole entry) with V198M, G223D
# Summary of the method: as §1
# [3] = test system: T3, OR2BB; remark: listed apart in the source
# T3 sequence (whole entry): T1 sequence (whole entry) with V198M, T293I, D300G
# Summary of the method: as §1
# [4] = test system: T4, OR2BB; remark: listed apart in the source
# T4 sequence (whole entry): T1 sequence (whole entry) with V198M
# Summary of the method: as §1
# [5] = test system: OR2BB; remark: listed apart in the source
# Summary of the method: as §1
# Target sequence in this assay (as listed by the source): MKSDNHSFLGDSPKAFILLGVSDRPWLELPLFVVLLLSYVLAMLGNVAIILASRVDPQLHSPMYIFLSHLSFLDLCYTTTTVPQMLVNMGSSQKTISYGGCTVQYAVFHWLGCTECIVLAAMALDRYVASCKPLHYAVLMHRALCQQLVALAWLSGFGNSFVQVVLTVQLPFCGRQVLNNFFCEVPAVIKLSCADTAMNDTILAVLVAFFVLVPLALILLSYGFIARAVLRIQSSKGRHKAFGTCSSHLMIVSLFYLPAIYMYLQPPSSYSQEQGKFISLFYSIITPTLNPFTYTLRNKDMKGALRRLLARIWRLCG
# [6] = biological target: T5, OR2AE1 (Homo sapiens) (UniProt Q8NHA4)
# T5 sequence (whole entry): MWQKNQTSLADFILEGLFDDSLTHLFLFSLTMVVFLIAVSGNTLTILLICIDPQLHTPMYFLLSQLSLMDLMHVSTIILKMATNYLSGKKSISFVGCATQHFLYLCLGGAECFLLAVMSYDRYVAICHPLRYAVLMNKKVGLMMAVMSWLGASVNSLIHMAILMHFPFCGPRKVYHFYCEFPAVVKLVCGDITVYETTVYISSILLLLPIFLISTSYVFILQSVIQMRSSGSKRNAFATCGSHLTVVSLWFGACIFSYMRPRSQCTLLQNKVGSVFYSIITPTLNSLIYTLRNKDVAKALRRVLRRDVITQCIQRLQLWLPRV
# Summary of the method: as §1
# [7] = biological target: T6, OR2AG1 (Homo sapiens) (UniProt Q9H205)
# T6 sequence (whole entry): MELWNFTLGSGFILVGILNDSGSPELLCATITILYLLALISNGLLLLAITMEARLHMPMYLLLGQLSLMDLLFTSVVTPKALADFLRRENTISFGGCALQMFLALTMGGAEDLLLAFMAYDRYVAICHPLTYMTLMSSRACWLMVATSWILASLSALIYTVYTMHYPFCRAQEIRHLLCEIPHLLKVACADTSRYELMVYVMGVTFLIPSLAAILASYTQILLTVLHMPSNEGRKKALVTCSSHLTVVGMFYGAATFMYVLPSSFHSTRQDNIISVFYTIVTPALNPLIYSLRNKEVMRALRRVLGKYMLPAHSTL
# Summary of the method: as §1
# [8] = biological target: T7, OR2AG2 (Homo sapiens) (UniProt A6NM03)
# T7 sequence (whole entry): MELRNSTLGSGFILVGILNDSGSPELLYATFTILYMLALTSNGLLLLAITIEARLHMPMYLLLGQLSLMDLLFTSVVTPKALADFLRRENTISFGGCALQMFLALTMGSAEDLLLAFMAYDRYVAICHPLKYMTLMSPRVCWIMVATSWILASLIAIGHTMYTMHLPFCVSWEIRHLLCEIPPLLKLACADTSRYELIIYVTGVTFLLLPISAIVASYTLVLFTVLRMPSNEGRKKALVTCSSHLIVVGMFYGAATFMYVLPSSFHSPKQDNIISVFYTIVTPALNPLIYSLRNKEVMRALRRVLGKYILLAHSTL
# Summary of the method: as §1
# [9] = biological target: T8, OR2AJ1 (Homo sapiens) (UniProt Q8NGZ0)
# T8 sequence (whole entry): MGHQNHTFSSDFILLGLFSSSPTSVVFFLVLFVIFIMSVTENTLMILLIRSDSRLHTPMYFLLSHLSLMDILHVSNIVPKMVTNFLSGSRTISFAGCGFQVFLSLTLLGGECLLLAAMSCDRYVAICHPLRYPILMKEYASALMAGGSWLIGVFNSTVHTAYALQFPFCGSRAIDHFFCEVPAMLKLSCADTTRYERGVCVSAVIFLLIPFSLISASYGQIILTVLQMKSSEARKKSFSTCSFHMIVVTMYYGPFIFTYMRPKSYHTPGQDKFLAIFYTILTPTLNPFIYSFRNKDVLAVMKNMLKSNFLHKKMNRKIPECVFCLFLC
# Summary of the method: as §1
# [10] = biological target: T9, OR2AK2 (Homo sapiens) (UniProt Q8NG84)
# T9 sequence (whole entry): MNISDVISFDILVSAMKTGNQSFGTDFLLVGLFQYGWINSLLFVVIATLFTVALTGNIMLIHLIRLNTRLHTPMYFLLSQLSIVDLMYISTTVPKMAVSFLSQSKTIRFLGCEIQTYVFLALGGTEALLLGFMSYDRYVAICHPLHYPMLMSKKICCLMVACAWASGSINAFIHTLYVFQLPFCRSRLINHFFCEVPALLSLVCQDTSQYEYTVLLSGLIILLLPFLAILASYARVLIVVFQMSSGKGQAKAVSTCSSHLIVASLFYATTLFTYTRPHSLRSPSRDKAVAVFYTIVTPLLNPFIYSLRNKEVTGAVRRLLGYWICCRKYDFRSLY
# Summary of the method: as §1
# [11] = biological target: T10, OR2AP1 (Homo sapiens) (UniProt Q8NGE2)
# T10 sequence (whole entry): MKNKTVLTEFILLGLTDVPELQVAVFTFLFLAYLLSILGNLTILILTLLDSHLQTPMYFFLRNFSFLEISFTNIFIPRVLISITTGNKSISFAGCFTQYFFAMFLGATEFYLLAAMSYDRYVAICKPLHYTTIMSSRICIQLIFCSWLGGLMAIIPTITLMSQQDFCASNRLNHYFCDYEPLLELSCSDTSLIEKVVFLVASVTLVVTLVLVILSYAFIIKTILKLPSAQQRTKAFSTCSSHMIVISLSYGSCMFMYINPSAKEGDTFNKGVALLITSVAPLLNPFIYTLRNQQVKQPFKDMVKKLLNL
# Summary of the method: as §1
# [12] = biological target: T11, OR2AT4 (Homo sapiens) (UniProt A6NND4)
# T11 sequence (whole entry): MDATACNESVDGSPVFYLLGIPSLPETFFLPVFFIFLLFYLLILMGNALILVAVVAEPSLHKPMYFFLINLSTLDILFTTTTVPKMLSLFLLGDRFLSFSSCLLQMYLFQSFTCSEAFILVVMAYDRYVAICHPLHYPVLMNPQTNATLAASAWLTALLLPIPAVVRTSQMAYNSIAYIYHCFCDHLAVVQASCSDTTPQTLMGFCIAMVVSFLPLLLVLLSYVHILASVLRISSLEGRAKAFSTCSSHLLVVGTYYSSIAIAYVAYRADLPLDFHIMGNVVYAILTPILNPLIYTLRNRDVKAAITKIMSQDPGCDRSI
# Summary of the method: as §1
# [13] = biological target: T12, OR2B2 (Homo sapiens) (UniProt Q9GZK3)
# T12 sequence (whole entry): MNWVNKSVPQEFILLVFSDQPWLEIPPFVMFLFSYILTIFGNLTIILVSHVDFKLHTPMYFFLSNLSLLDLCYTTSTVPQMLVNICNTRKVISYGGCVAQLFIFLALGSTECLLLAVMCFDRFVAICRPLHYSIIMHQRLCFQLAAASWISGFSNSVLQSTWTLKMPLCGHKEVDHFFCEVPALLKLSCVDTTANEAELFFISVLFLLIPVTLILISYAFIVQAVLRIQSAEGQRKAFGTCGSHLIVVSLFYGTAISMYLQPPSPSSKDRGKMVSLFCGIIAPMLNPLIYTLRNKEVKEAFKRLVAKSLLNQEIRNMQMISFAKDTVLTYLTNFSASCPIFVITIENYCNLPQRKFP
# Summary of the method: as §1
# [14] = biological target: T13, OR2B6 (Homo sapiens) (UniProt P58173)
# T13 sequence (whole entry): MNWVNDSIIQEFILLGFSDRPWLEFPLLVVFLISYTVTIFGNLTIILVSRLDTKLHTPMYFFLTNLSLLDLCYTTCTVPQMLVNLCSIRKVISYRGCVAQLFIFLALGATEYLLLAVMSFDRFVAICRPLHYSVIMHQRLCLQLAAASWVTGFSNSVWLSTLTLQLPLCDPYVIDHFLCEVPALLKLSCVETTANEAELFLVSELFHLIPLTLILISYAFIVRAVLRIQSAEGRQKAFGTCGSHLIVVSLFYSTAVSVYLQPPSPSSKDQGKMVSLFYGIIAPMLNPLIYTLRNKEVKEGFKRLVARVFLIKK
# Summary of the method: as §1
# [15] = biological target: T14, OR2C1 (Homo sapiens) (UniProt O95371)
# T14 sequence (whole entry): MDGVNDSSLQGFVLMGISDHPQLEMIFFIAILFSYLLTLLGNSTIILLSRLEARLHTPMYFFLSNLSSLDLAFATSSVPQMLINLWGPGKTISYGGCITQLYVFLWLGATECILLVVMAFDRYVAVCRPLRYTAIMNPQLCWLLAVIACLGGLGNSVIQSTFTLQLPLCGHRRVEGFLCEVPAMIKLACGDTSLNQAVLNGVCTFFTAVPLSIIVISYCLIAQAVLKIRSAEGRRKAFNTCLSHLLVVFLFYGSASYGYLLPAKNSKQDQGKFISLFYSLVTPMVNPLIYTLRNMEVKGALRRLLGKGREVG
# Summary of the method: as §1
# [16] = test system: T15, OR2A7
# T15 sequence (whole entry): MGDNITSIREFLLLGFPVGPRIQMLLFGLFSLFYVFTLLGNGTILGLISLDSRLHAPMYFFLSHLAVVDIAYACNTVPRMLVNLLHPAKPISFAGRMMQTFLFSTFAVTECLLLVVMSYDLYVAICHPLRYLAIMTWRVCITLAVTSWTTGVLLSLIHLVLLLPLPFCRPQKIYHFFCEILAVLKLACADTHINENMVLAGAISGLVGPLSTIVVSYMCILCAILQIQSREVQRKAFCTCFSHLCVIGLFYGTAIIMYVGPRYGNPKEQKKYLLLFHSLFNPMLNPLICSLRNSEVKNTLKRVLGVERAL
# Summary of the method: as §1
# [17] = biological target: T16, OR2B3 (Homo sapiens) (UniProt O76000)
# T16 sequence (whole entry): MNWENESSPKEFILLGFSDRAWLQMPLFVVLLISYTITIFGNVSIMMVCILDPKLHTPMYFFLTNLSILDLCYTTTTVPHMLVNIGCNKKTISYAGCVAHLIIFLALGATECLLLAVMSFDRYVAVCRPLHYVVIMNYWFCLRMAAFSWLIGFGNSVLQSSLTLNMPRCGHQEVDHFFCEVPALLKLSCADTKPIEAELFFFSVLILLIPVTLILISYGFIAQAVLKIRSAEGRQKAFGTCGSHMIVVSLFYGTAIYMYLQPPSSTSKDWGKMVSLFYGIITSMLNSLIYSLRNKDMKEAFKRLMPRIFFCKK
# Summary of the method: as §1
# [18] = test system: T17, OR2C1
# T17 sequence (whole entry): T14 sequence (whole entry) with C149W
# Summary of the method: as §1
# 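Note: active if original authors judged signal statistically different from baseline.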
Compound,odorant receptor agonist call [1],odorant receptor agonist call [2],odorant receptor agonist call [3],odorant receptor agonist call [4],odorant receptor agonist call [5],odorant receptor agonist call [6],odorant receptor agonist call [7],odorant receptor agonist call [8],odorant receptor agonist call [9],odorant receptor agonist call [10],odorant receptor agonist call [11],odorant receptor agonist call [12],odorant receptor agonist call [13],odorant receptor agonist call [14],odorant receptor agonist call [15],odorant receptor agonist call [16],odorant receptor agonist call [17],odorant receptor agonist call [18]
c1ccc2ncccc2c1,active,inactive,active,active,inactive,,,,,,,,,,,,,
CC1CCCCCCCCCCCCC(=O)C1 (stereo not drawn),inactive,,,,,inactive,inactive,inactive,inactive,inactive,inactive,inactive,inactive,inactive,inactive,,,
CCCCCCC=CCCC=O,inactive,inactive,,inactive,,inactive,inactive,inactive,inactive,inactive,inactive,inactive,inactive,inactive,inactive,inactive,inactive,inactive
C=CCOC(=O)COCCC(C)C,,,,,,,,,,,,,,,,,inactive,
CCC(S)C(C)CO (stereo not drawn),inactive,,,,,inactive,inactive,inactive,inactive,inactive,inactive,inactive,inactive,inactive,inactive,,inactive,
Cc1cnc(C)c(C)n1,inactive,inactive,,inactive,,inactive,inactive,inactive,,inactive,inactive,inactive,inactive,inactive,inactive,inactive,inactive,inactive
CCCCCC(S)C(C)CO (stereo not drawn),inactive,,,,,inactive,inactive,inactive,inactive,active,inactive,inactive,active,inactive,inactive,,inactive,
O=c1ccc2ccccc2o1,active,inactive,active,active,inactive,,,,,,,,,,inactive,,,
